# Measurements reported in ChEMBL document CHEMBL3351675, “Novel benzenesulfonylureas containing thiophenylpyrazoline moiety as potential antidiabetic and anticancer agents” (Bioorg Med Chem Lett, 2014).
# Calls of active or inactive are those of the source. The rule behind the calls is not given here.
# How the values were obtained:
# U-251 = assay: Anticancer activity against human U251 cells assessed as cell growth level at 10 uM after 48 hrs by sulforhodamine B assay; type: functional
# M14 = assay: Anticancer activity against human M14 cells assessed as cell growth level at 10 uM after 48 hrs by sulforhodamine B assay; type: functional
# HL-60(TB) = assay: Anticancer activity against human HL-60(TB) cells assessed as cell growth level at 10 uM after 48 hrs by sulforhodamine B assay; type: functional
# [1] = Anticancer activity against human RPMI8226 cells assessed as cell growth level at 10 uM after 48 hrs by sulforhodamine B assay; type: functional, RPMI-8226
# MDA-MB-435 = assay: Anticancer activity against human MDA-MB-435 cells assessed as cell growth level at 10 uM after 48 hrs by sulforhodamine B assay; type: functional
# [2] = Anticancer activity against human HCC2998 cells assessed as cell growth level at 10 uM after 48 hrs by sulforhodamine B assay; type: functional, HCC 2998
# [3] = Anticancer activity against human MOLT4 cells assessed as cell growth level at 10 uM after 48 hrs by sulforhodamine B assay; type: functional, MOLT-4
# DU-145 = assay: Anticancer activity against human DU145 cells assessed as cell growth level at 10 uM after 48 hrs by sulforhodamine B assay; type: functional
# [4] = Anticancer activity against human SKOV3 cells assessed as cell growth level at 10 uM after 48 hrs by sulforhodamine B assay; type: functional, SK-OV-3
# Rattus norvegicus [5] = assay: Antidiabetic activity in overnight fasted Wistar rat assessed as reduction in plasma glucose level at 30 mg/kg, po by oral glucose tolerance test; type: functional, organism-based; design: dose 30 mg/kg
# Procedure, shortened: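 Normal Wistar rats were given a glucose load by the oral glucose tolerance method, and plasma glucose rise was followed after oral test dosing. Glibenclamide was the reference drug. Data are mean ± SEM of six observations versus control, analysed by one-way ANOVA with Dunnett test (p < 0.05, p < 0.01).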
# [6] = Anticancer activity against human HOP92 cells assessed as cell growth level at 10 uM after 48 hrs by sulforhodamine B assay; type: functional, HOP-92
# [7] = Anticancer activity against human PC3 cells assessed as cell growth level at 10 uM after 48 hrs by sulforhodamine B assay; type: functional, PC-3
# NCI-H522 = assay: Anticancer activity against human NCI-H522 cells assessed as cell growth level at 10 uM after 48 hrs by sulforhodamine B assay; type: functional
# HOP-62 = assay: Anticancer activity against human HOP62 cells assessed as cell growth level at 10 uM after 48 hrs by sulforhodamine B assay; type: functional
# Rattus norvegicus [8] = assay: Effect on body weight in Wistar rat model of streptozotocin-induced diabetes at 30 mg/kg, po measured over 15 days; type: ADME, organism-based; design: dose 30 mg/kg, route oral; settings: in vivo, 360 h
# [9] = Anticancer activity against human SF539 cells assessed as cell growth level at 10 uM after 48 hrs by sulforhodamine B assay; type: functional, SF-539
# NCI-H23 = assay: Anticancer activity against human NCI-H23 cells assessed as cell growth level at 10 uM after 48 hrs by sulforhodamine B assay; type: functional
# TK-10 = assay: Anticancer activity against human TK10 cells assessed as cell growth level at 10 uM after 48 hrs by sulforhodamine B assay; type: functional
# Malme-3M = assay: Anticancer activity against human MALME-3M cells assessed as cell growth level at 10 uM after 48 hrs by sulforhodamine B assay; type: functional
# 786-0 = assay: Anticancer activity against human 786-0 cells assessed as cell growth level at 10 uM after 48 hrs by sulforhodamine B assay; type: functional
# [10] = Anticancer activity against human UACC62 cells assessed as cell growth level at 10 uM after 48 hrs by sulforhodamine B assay; type: functional, UACC-62
# [11] = Anticancer activity against human NCI-ADR-RES cells assessed as cell growth level at 10 uM after 48 hrs by sulforhodamine B assay; type: functional
# A498 = assay: Anticancer activity against human A498 cells assessed as cell growth level at 10 uM after 48 hrs by sulforhodamine B assay; type: functional
# SN12C = assay: Anticancer activity against human SN12C cells assessed as cell growth level at 10 uM after 48 hrs by sulforhodamine B assay; type: functional
# SNB-75 = assay: Anticancer activity against human SNB75 cells assessed as cell growth level at 10 uM after 48 hrs by sulforhodamine B assay; type: functional
# [12] = Anticancer activity against human NCI60 cells assessed as cell growth level at 10 uM after 48 hrs by sulforhodamine B assay; type: functional
# IGROV-1 = assay: Anticancer activity against human IGROV1 cells assessed as cell growth level at 10 uM after 48 hrs by sulforhodamine B assay; type: functional
# SK-MEL-28 = assay: Anticancer activity against human SK-MEL-28 cells assessed as cell growth level at 10 uM after 48 hrs by sulforhodamine B assay; type: functional
# NCI-H226 = assay: Anticancer activity against human NCI-H226 cells assessed as cell growth level at 10 uM after 48 hrs by sulforhodamine B assay; type: functional
# SF-268 = assay: Anticancer activity against human SF268 cells assessed as cell growth level at 10 uM after 48 hrs by sulforhodamine B assay; type: functional
# NCI-H460 = assay: Anticancer activity against human NCI-H460 cells assessed as cell growth level at 10 uM after 48 hrs by sulforhodamine B assay; type: functional
# [13] = Anticancer activity against human OVCAR8 cells assessed as cell growth level at 10 uM after 48 hrs by sulforhodamine B assay; type: functional, OVCAR-8
# SW-620 = assay: Anticancer activity against human SW620 cells assessed as cell growth level at 10 uM after 48 hrs by sulforhodamine B assay; type: functional
# MCF7 = assay: Anticancer activity against human MCF7 cells assessed as cell growth level at 10 uM after 48 hrs by sulforhodamine B assay; type: functional
# HT-29 = assay: Anticancer activity against human HT-29 cells assessed as cell growth level at 10 uM after 48 hrs by sulforhodamine B assay; type: functional
# K562 = assay: Anticancer activity against human K562 cells assessed as cell growth level at 10 uM after 48 hrs by sulforhodamine B assay; type: functional
# [14] = Anticancer activity against human SF295 cells assessed as cell growth level at 10 uM after 48 hrs by sulforhodamine B assay; type: functional, SF-295
# A549 = assay: Anticancer activity against human A549/ATCC cells assessed as cell growth level at 10 uM after 48 hrs by sulforhodamine B assay; type: functional
# SNB-19 = assay: Anticancer activity against human SNB19 cells assessed as cell growth level at 10 uM after 48 hrs by sulforhodamine B assay; type: functional
# T47D = assay: Anticancer activity against human T47D cells assessed as cell growth level at 10 uM after 48 hrs by sulforhodamine B assay; type: functional
# [15] = Anticancer activity against human Hs 578T cells assessed as cell growth level at 10 uM after 48 hrs by sulforhodamine B assay; type: functional
# KM12 = assay: Anticancer activity against human KM12 cells assessed as cell growth level at 10 uM after 48 hrs by sulforhodamine B assay; type: functional
# SR = assay: Anticancer activity against human SR cells assessed as cell growth level at 10 uM after 48 hrs by sulforhodamine B assay; type: functional
# [16] = Anticancer activity against human OVCAR3 cells assessed as cell growth level at 10 uM after 48 hrs by sulforhodamine B assay; type: functional, OVCAR-3
smiles,measurement,setting,value
COc1ccc(NC(=O)NS(=O)(=O)c2ccc(N3N=C(c4cccs4)CC3c3ccc(C)s3)cc2)cc1 (stereo not drawn),Activity,U-251,98.07%
same,Activity,M14,52.12%
same,Activity,HL-60(TB),102.86%
same,Activity,[1],95.29%
same,Activity,MDA-MB-435,52.3%
same,Activity,[2],111.31%
same,Activity,[3],94.7%
same,Activity,DU-145,105.62%
same,Activity,[4],82.55%
same,inhibition,Rattus norvegicus [5],Active
same,Activity,[6],87.06%
same,Activity,[7],96.33%
same,Activity,NCI-H522,87.33%
same,Activity,HOP-62,81.02%
same,Activity,Rattus norvegicus [8],Non-toxic
same,Activity,[9],104.31%
same,Activity,NCI-H23,97.55%
same,Activity,TK-10,96.03%
same,Activity,Malme-3M,31.15%
same,Activity,786-0,100.87%
same,Activity,[10],31%
same,Activity,[11],103.44%
same,Activity,A498,101.86%
same,Activity,SN12C,111.79%
same,Activity,SNB-75,99.87%
same,Activity,[12],87.76%
same,Activity,IGROV-1,108.05%
same,Activity,SK-MEL-28,48.3%
same,Activity,NCI-H226,110.15%
same,Activity,SF-268,97.85%
same,Activity,NCI-H460,108.95%
same,Activity,[13],106.9%
same,Activity,SW-620,107.16%
same,Activity,MCF7,99.04%
same,Activity,HT-29,119.52%
same,Activity,K562,111.39%
same,Activity,[14],104.7%
same,Activity,A549,5.45%
same,Activity,SNB-19,103.16%
same,Activity,T47D,85.68%
same,Activity,[15],97.52%
same,Activity,KM12,98.51%
same,Activity,SR,75.83%
same,Activity,[16],106.38%
Cc1ccc(NC(=O)NS(=O)(=O)c2ccc(N3N=C(c4cccs4)CC3c3ccc(C)s3)cc2)cc1 (stereo not drawn),Activity,U-251,94.12%
same,Activity,M14,58.39%
same,Activity,HL-60(TB),126.37%
same,Activity,[1],83.37%
same,Activity,MDA-MB-435,61.95%
same,Activity,[2],108.61%
same,Activity,[3],94.41%
same,Activity,DU-145,102.33%
same,Activity,[4],78.27%
same,inhibition,Rattus norvegicus [5],Active
same,Activity,[6],84.91%
same,Activity,[7],86.34%
same,Activity,NCI-H522,91.51%
same,Activity,HOP-62,76.92%
same,Activity,Rattus norvegicus [8],Non-toxic
same,Activity,[9],98.31%
same,Activity,NCI-H23,98.53%
same,Activity,TK-10,96.78%
same,Activity,Malme-3M,40.64%
same,Activity,786-0,103.79%
same,Activity,[10],40.91%
same,Activity,[11],102.87%
same,Activity,A498,109%
same,Activity,SN12C,111.21%
same,Activity,SNB-75,93.74%
same,Activity,[12],89.29%
same,Activity,IGROV-1,107.76%
same,Activity,SK-MEL-28,47.8%
same,Activity,NCI-H226,110.48%
same,Activity,SF-268,95.62%
same,Activity,NCI-H460,103.16%
same,Activity,[13],99.82%
same,Activity,SW-620,106.34%
same,Activity,MCF7,97.09%
same,Activity,HT-29,127.85%
same,Activity,K562,113.81%
same,Activity,[14],100.07%
same,Activity,A549,101.55%
same,Activity,SNB-19,108.18%
same,Activity,T47D,78.79%
same,Activity,[15],96.05%
same,Activity,KM12,97.36%
same,Activity,SR,84.69%
same,Activity,[16],98.17%
